Data taken from ChEMBL document CHEMBL4118253, “Expedient synthesis and biological evaluation of alkenyl acyclic nucleoside phosphonate prodrugs” (Bioorg Med Chem, 2018).

How the values were obtained:
Human alphaherpesvirus 1 [1] = assay: Antiviral activity against Herpes simplex virus 1 KOS infected in HEL cells assessed as inhibition of virus-induced cytopathicity; type: functional, organism-based; conditions: Human alphaherpesvirus 1, KOS
Human alphaherpesvirus 2 = assay: Antiviral activity against Herpes simplex virus 2 G infected in HEL cells assessed as inhibition of virus-induced cytopathicity; type: functional, organism-based; conditions: Human alphaherpesvirus 2, strain G
Human alphaherpesvirus 1 [2] = assay: Antiviral activity against acyclovir-resistant thymidine kinase deficient Herpes simplex virus 1 KOS infected in HEL cells assessed as inhibition of virus-induced cytopathicity; type: functional, organism-based; conditions: Human alphaherpesvirus 1, KOS
Vaccinia virus = assay: Antiviral activity against Vaccinia virus infected in HEL cells assessed as inhibition of virus-induced cytopathicity; type: functional, organism-based; conditions: Orthopoxvirus vaccinia
Human adenovirus 2 = assay: Antiviral activity against Adenovirus 2 infected in HEL cells assessed as inhibition of virus-induced cytopathicity; type: functional, organism-based; conditions: Human mastadenovirus C
Human coronavirus 229E = assay: Antiviral activity against Human coronavirus 229E infected in HEL cells assessed as inhibition of virus-induced cytopathicity; type: functional, organism-based
Human respirovirus 3 = assay: Antiviral activity against Parainfluenza virus 3 infected in human HeLa cells assessed as inhibition of virus-induced cytopathicity; type: functional, organism-based; conditions: Human respirovirus 3, HeLa
[3] = tested on: Mammalian orthoreovirus 1; assay: Antiviral activity against Reovirus-1 infected in human HeLa cells assessed as inhibition of virus-induced cytopathicity; type: functional, organism-based; conditions: Mammalian orthoreovirus 1, HeLa
[4] = tested on: Vesicular stomatitis virus; assay: Antiviral activity against Vesicular stomatitis virus infected in human HeLa cells assessed as inhibition of virus-induced cytopathicity; type: functional, organism-based
[5] = tested on: Respiratory syncytial virus; assay: Antiviral activity against Respiratory syncytial virus infected in human HeLa cells assessed as inhibition of virus-induced cytopathicity; type: functional, organism-based
Influenza A virus [6] = assay: Antiviral activity against Influenza A virus H1N1 infected in MDCK cells assessed as inhibition of virus-induced cytopathicity by MTS assay; type: functional, organism-based
Influenza A virus H3N2 [7] = assay: Antiviral activity against Influenza A virus H3N2 infected in MDCK cells assessed as inhibition of virus-induced cytopathicity by MTS assay; type: functional, organism-based
Influenza B virus [8] = assay: Antiviral activity against Influenza B virus infected in MDCK cells assessed as inhibition of virus-induced cytopathicity by MTS assay; type: functional, organism-based
Human alphaherpesvirus 3 [9] = assay: Antiviral activity against thymidine kinase expressing Varicella-Zoster virus infected in HEL cells assessed as reduction in virus plaque formation; type: functional, organism-based; conditions: Human alphaherpesvirus 3, HEL
Human alphaherpesvirus 3 [10] = assay: Antiviral activity against thymidine kinase deficient Varicella-Zoster virus infected in HEL cells assessed as reduction in virus plaque formation; type: functional, organism-based; conditions: Human alphaherpesvirus 3, HEL
Human betaherpesvirus 5 [11] = assay: Antiviral activity against Human cytomegalovirus AD169 infected in HEL cells assessed as inhibition of virus-induced cytopathicity; type: functional, organism-based; conditions: Human betaherpesvirus 5, AD169, HEL
Human betaherpesvirus 5 [12] = assay: Antiviral activity against Human cytomegalovirus Davis infected in HEL cells assessed as inhibition of virus-induced cytopathicity; type: functional, organism-based; conditions: Human betaherpesvirus 5, Davis
[13] = Cytotoxicity against HEL cells assessed as alteration of cell morphology by microscopic analysis; type: cell-based; conditions: human
Summary of the method: (§1)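 The value is the minimal cytotoxic concentration (MCC), the lowest concentration that causes a microscopically visible change in cell morphology. It was read in the same HEL or Vero cell cultures used for the antiviral tests.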

Sindbis virus = assay: Antiviral activity against Sindbis Virus infected in African green monkey Vero cells assessed as inhibition of virus-induced cytopathicity; type: functional, organism-based
Coxsackievirus B4 = assay: Antiviral activity against Coxsackie virus B4 infected in African green monkey Vero cells assessed as inhibition of virus-induced cytopathicity; type: functional, organism-based; conditions: Enterovirus B
Punta Toro virus = assay: Antiviral activity against Punta Toro virus infected in African green monkey Vero cells assessed as inhibition of virus-induced cytopathicity; type: functional, organism-based
Yellow fever virus = assay: Antiviral activity against Yellow fever virus infected in African green monkey Vero cells assessed as inhibition of virus-induced cytopathicity; type: functional, organism-based
[14] = Cytotoxicity against African green monkey Vero cells assessed as alteration of cell morphology by microscopic analysis; type: cell-based; conditions: chlorocebus sabaeus; summary of the method: as §1
[15] = Cytotoxicity against human HeLa cells assessed as alteration of cell morphology by microscopic analysis; type: cell-based
[16] = Cytotoxicity against MDCK cells assessed as alteration of cell morphology by microscopic analysis; type: cell-based, Canis lupus familiaris; conditions: dog
Influenza A virus [17] = assay: Antiviral activity against Influenza A virus H1N1 infected in MDCK cells assessed as inhibition of virus-induced visual cytopathicity; type: functional, organism-based
Influenza A virus H3N2 [18] = assay: Antiviral activity against Influenza A virus H3N2 infected in MDCK cells assessed as inhibition of virus-induced visual cytopathicity; type: functional, organism-based
Influenza B virus [19] = assay: Antiviral activity against Influenza B virus infected in MDCK cells assessed as inhibition of virus-induced visual cytopathicity; type: functional, organism-based

Row | Compound | EC50 (Human alphaherpesvirus 1 [1]) [µM] | EC50 (Human alphaherpesvirus 2) [µM] | EC50 (Human alphaherpesvirus 1 [2]) [µM] | EC50 (Vaccinia virus) [µM] | EC50 (Human adenovirus 2) [µM] | EC50 (Human coronavirus 229E) [µM] | EC50 (Human respirovirus 3) [µM] | EC50 [3] [µM] | EC50 [4] [µM] | EC50 [5] [µM] | EC50 (Influenza A virus [6]) [µM] | EC50 (Influenza A virus H3N2 [7]) [µM] | EC50 (Influenza B virus [8]) [µM] | EC50 (Human alphaherpesvirus 3 [10]) [µM] | EC50 (Human betaherpesvirus 5 [12]) [µM] | MCC [13] [µM] | EC50 (Sindbis virus) [µM] | EC50 (Coxsackievirus B4) [µM] | EC50 (Punta Toro virus) [µM] | EC50 (Yellow fever virus) [µM] | further results
1 | C/C(=C\CP(=O)(N[C@@H](C)C(=O)OCc1ccccc1)Oc1cccc2ccccc12)Cn1cc(C)c(=O)[nH]c1=O (stereo not given in full) | > 100 | > 100 | > 100 | > 100 | > 100 | > 100 | > 100 | > 100 | > 100 | > 100 | > 100 | > 100 | > 100 | 55.3 | > 100 | > 100 | > 100 | > 100 | > 100 | > 100 | EC50 (Human alphaherpesvirus 3 [9]): 34.2 µM; EC50 (Human betaherpesvirus 5 [11]): > 100 µM; MCC [14]: > 100 µM; MCC [15]: > 100 µM; MCC [16]: > 100 µM; EC50 (Influenza A virus [17]): > 100 µM; EC50 (Influenza A virus H3N2 [18]): > 100 µM; EC50 (Influenza B virus [19]): > 100 µM
2 | C/C(=C\CP(=O)(N[C@@H](C)C(=O)OCc1ccccc1)Oc1ccccc1)Cn1cc(C)c(=O)[nH]c1=O (stereo not given in full) | > 100 | > 100 | > 100 | > 100 | > 100 | > 100 | > 100 | > 100 | > 100 | > 100 | > 100 | > 100 | > 100 | 46.7 | > 100 | > 100 | > 100 | > 100 | > 100 | > 100 | EC50 (Human alphaherpesvirus 3 [9]): 55.7 µM; EC50 (Human betaherpesvirus 5 [11]): > 100 µM; MCC [14]: > 100 µM; MCC [15]: > 100 µM; MCC [16]: > 100 µM; EC50 (Influenza A virus [17]): > 100 µM; EC50 (Influenza A virus H3N2 [18]): > 100 µM; EC50 (Influenza B virus [19]): > 100 µM
3 | C/C(=C\CP(=O)(N[C@@H](C)C(=O)OC(C)C)Oc1cccc2ccccc12)Cn1cc(C)c(=O)[nH]c1=O (stereo not given in full) | > 100 | > 100 | > 100 | > 100 | > 100 | > 100 | > 100 | > 100 | > 100 | > 100 | > 100 | > 100 | > 100 | > 100 | > 100 | > 100 | > 100 | > 100 | > 100 | > 100 | EC50 (Human betaherpesvirus 5 [11]): > 100 µM; MCC [14]: ≥ 20 µM; MCC [15]: ≥ 20 µM; MCC [16]: > 100 µM; EC50 (Influenza A virus [17]): > 100 µM; EC50 (Influenza A virus H3N2 [18]): > 100 µM; EC50 (Influenza B virus [19]): > 100 µM
4 | C/C(=C/CP(=O)(N[C@@H](C)C(=O)OC(C)C)Oc1cccc2c1CCCC2)Cn1cc(C)c(=O)[nH]c1=O (stereo not given in full) | > 100 | > 100 | > 100 | > 100 | > 100 | > 100 | > 100 | > 100 | > 100 | > 100 | > 100 | > 100 | > 100 | > 20 | > 20 | 100 | 45 | 58 | 45 | 58 | EC50 (Human alphaherpesvirus 3 [9]): > 20 µM; MCC [14]: > 100 µM; MCC [15]: > 100 µM; MCC [16]: 100 µM; EC50 (Influenza A virus [17]): > 100 µM; EC50 (Influenza A virus H3N2 [18]): > 100 µM; EC50 (Influenza B virus [19]): > 100 µM
5 | C/C(=C\CP(=O)(N[C@@H](C)C(=O)OC(C)C)Oc1ccccc1)Cn1cc(C)c(=O)[nH]c1=O (stereo not given in full) | > 100 | > 100 | > 100 | > 100 | > 100 | > 100 | > 100 | > 100 | > 100 | > 100 | > 100 | > 100 | > 100 | > 100 | > 100 | > 100 | > 100 | > 100 | > 100 | > 100 | EC50 (Human alphaherpesvirus 3 [9]): 76.5 µM; EC50 (Human betaherpesvirus 5 [11]): > 100 µM; MCC [14]: ≥ 20 µM; MCC [15]: ≥ 20 µM; MCC [16]: > 100 µM; EC50 (Influenza A virus [17]): > 100 µM; EC50 (Influenza A virus H3N2 [18]): > 100 µM; EC50 (Influenza B virus [19]): > 100 µM
6 | C/C(=C/CP(=O)(N[C@@H](C)C(=O)OCc1ccccc1)Oc1cccc2c1CCCC2)Cn1cc(C)c(=O)[nH]c1=O (stereo not given in full) | > 100 | > 100 | > 100 | > 100 | > 100 | > 100 | > 100 | > 100 | > 100 | > 100 | > 100 | > 100 | > 100 | 65.1 | 76.5 | > 100 | > 100 | > 100 | > 100 | > 100 | EC50 (Human alphaherpesvirus 3 [9]): 17 µM; MCC [14]: ≥ 20 µM; MCC [15]: ≥ 20 µM; MCC [16]: > 100 µM; EC50 (Influenza A virus [17]): > 100 µM; EC50 (Influenza A virus H3N2 [18]): > 100 µM; EC50 (Influenza B virus [19]): > 100 µM
7 | Nc1nc2c(ncn2COCCO)c(=O)[nH]1 [ACYCLOVIR] |  |  | 126 | > 250 |  |  |  |  |  |  |  |  |  |  |  | 250 to 440 |  |  |  |  | 
8 | Cc1cn([C@H]2C[C@H](F)[C@@H](CO)O2)c(=O)[nH]c1=O [ALOVUDINE] |  |  |  |  | 1.2 |  |  |  |  |  |  |  |  |  |  | > 250 |  |  |  |  | 
